The list is not random: actives were taken first. Their share in the collection is about 3.8%.
OX1R antag-1: antagonists of human orexin 1 receptor (OX1R); Orexin/Hypocretin receptor type 1 (Homo sapiens), O43613; OX1R-expressing cells, FRET antagonist read-out; inhibition, % at 6.6 µM; actives 1.8% (n = 330,000); in the data active = inhibition mostly above about 38%, no sharp cut-off; inactive = mostly below about 40%;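 also: 0% = agonist challenge alone and 100% = reference antagonist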
Target sequence (O43613 whole entry, looked up): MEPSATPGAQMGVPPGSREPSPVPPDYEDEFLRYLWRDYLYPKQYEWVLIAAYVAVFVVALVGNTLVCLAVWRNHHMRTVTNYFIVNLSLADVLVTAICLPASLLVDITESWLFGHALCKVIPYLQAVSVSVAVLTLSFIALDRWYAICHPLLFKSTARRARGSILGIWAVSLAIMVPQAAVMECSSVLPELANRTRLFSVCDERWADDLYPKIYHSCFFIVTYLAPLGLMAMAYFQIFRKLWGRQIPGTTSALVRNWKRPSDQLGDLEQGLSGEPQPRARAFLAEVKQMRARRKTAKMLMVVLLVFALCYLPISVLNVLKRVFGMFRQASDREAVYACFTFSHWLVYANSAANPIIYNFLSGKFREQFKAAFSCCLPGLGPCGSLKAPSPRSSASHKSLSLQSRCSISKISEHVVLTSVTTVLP
MPTP inh: mitochondrial permeability transition pore inhibitors, primary screen, biochemical, isolated mouse mitochondria, absorbance | actives 1.4% (n = 360,000) | inhibition, % at 10 µM | Ca2+ swelling absorbance, 30 min | AID 602449, 2012;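 active = inhibition of 50% or more, scaled per plate between neutral and stimulator controls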;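 also: 0% = DMSO wells given calcium and 100% = 1 mM EGTA wells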
CHO parental Ca: ATP-evoked calcium signal inhibitors, parental CHO, primary screen, counter-screen for OX1R antagonist project, cell-based, fluorescence, Fluo-8 calcium dye | actives 0.63% (n = 330,000) | AID 463079, 2010 | parental CHO-K1, ATP-induced calcium, Fluo-8 fluorescence | inhibition, % at 5.6 µM;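 active = inhibition above that plate's mean sample inhibition plus 3 SD, cut at about 26% in these data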;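 also: 0% = ATP-challenged DMSO wells and 100% = DMSO wells without ATP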
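Test system: untransfected parental CHO cell line. Compound: one dose, 5.6 µM nominal. Detection: intracellular calcium via Fluo-8 no-wash fluorescent dye. Measure: % inhibition. Benchmarks: ATP-challenged DMSO wells low, unchallenged DMSO wells high.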
OX1R antag-2: OX1R (HCRTR1) antagonists, primary screen, fluorescence, CHO/OX1R cells, Fluo-8 calcium, orexin A. Orexin/Hypocretin receptor type 1 (Homo sapiens), O43613. actives 0.43% (n = 330,000). Fluo-8 calcium fluorescence. inhibition, % at 5 µM;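 active = inhibition above its plate's threshold, mean inhibition of all tested compounds on the plate plus 3 SD, cut at about 37% in these data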;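 also: 0% = orexin A challenge wells and 100% = SB-334867-A antagonist wells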
GPR7 antag: GPR7 receptor antagonists, primary screen, cell-based, fluorescence, single concentration | inhibition, % at 4.4 µM | AID 1861, 2009 | Neuropeptides B/W receptor type 1 (Homo sapiens), P48145 | GPR7-expressing cells, fluorescence antagonist assay | actives 1.1% (n = 290,000); in the data active = inhibition above about 16%, passing the limit was not always enough;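 also: cells stimulated with the agonist NPW; 0% = agonist with vehicle and 100% = vehicle without agonist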
Rh123 counter: fluorescence retest of MPTP screen hits in isolated mitochondria, single concentration. shares compounds with MPTP inh. membrane potential, Rhodamine 123 fluorescence. inhibition, % at 10 µM. actives 78% (n = 5,000). AID 624504, 2012; in the data active = inhibition above about 22%;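 also: 0% = DMSO vehicle and 100% = positive control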
MPTP swell DR: mitochondrial permeability transition pore inhibitors, dose response, biochemical, absorbance, uHTS hits | actives 58% (n = 780) | shares compounds with MPTP inh | isolated mitochondria swelling | IC50, µM; in the data active = IC50 below about 20 µM
MPTP counter DR: fluorescent counter-screen in isolated mitochondria, dose response, counter-screen for MPTP inhibitor project, biochemical, fluorescence, uHTS hits; IC50, µM; actives 49% (n = 780); shares compounds with MPTP inh; AID 651564, 2012; isolated mitochondria counterscreen, fluorescence read-out; in the data active = IC50 below about 80 µM
Active calls of the source: *; i = inactive; / = not tested or not shown.

SMILES	OX1R antag-1	MPTP inh	CHO parental Ca	OX1R antag-2	GPR7 antag	Rh123 counter	others
Cc1cc(C)c(NC(=O)/C(C#N)=C/c2ccc(OCc3ccc(F)cc3)cc2)c(C)c1	14	85*	-24	-14	-3	22*
Clc1nnc(N/N=C/c2ccccc2)c2ccccc12	14	0	-30	-11	-11	/
CCOc1cc(CNC(C)(C)C)ccc1OCC(=O)Nc1cccc(C(F)(F)F)c1	7	2	-7	-16	5	/
COc1cc(F)ccc1-c1csc(C(C)(O)c2ccccc2)n1 (configuration not stated)	/	1	/	/	/	/
Cc1cc(=O)n(C2CCS(=O)(=O)C2)[nH]1 (configuration not stated)	1	-2	2	2	4	/
Cc1nc(Nc2ccc(Cl)c(Cl)c2)sc1C(=O)Nc1ccccc1	69*	82*	8	-16	-10	64*
N#Cc1ccc(NC(=O)N2CCC(c3nc4c(nnn4Cc4cccc(Cl)c4)c(=O)[nH]3)CC2)cc1	3	56*	-2	-10	-14	28*
S=C(NCC1CCCO1)Nc1ccc(Cl)c(Cl)c1 (configuration not stated)	14	60*	0	-13	12	87*
COc1cc(C(O)c2nc(-c3ccc(N(C)C)cc3)cs2)ccc1F (configuration not stated)	/	64*	/	/	/	66*
O=C(c1ccc(S(=O)(=O)c2ccc(F)cc2)c([N+](=O)[O-])c1)N1CCCCCC1	29	78*	15	6	-4	68*
CCC1CCCCN1S(=O)(=O)c1ccc(NC(=O)c2ccncc2)cc1 (configuration not stated)	27	75*	42*	20	19	89*
O=C(Nc1nc(-c2cc3ccccc3o2)cs1)c1ccc(S(=O)(=O)N2CCCC2)cc1	43	63*	10	6	-2	82*
Cc1ccc2nc(Cl)c(/C=N/NC(=O)c3ccccc3O)cc2c1	34	65*	-22	-5	-5	76*
Cc1ccc(S(=O)(=O)NCc2ccncc2)cc1C	64	77*	33*	41*	8	76*
CCOC(=O)c1c(NC(=O)CN2C(=O)C(=O)N(CC(C)C)C2=O)sc(C)c1CC	3	0	-28	-36	/	/
COc1ccccc1NC(=O)C/C(N)=N/OCC(=O)Nc1cccc(Cl)c1	7	1	-14	3	/	/
CCCN(CCC)CC(O)Cn1c2ccccc2c2ccccc21 (configuration not stated)	24	2	-8	-28	13	/
CCCCCc1c2c(cc(O)c1C(=O)O)OC(=O)c1c(cc(OC)cc1C(=O)CCCC)O2	30	90*	-12	-11	-8	28*
COc1ccccc1NC(=O)C(C)Sc1nc(-c2ccccc2)cn1N (configuration not stated)	24	-2	-28	-20	/	/
COc1ccccc1C(=O)OCC(=O)Nc1ccc(Cl)cn1	27	0	-8	-7	-8	/
COc1ccc(Nc2ncnc3sccc23)cc1OC	-2	0	-7	-8	-1	/
CCN1/C(=C/c2ccc3cc(C)cc(C)c3[n+]2CC)Sc2cc(C)ccc21	/	87*	/	/	10	97*
COc1cccc(CN2CCN(Cc3cccc(Oc4ccccc4)c3)CC2)c1OC	9	3	-24	-40	-7	/
Cc1ccc(OCCNC(=O)c2cc(C(=O)NCCOc3ccc(C)cc3)cc([N+](=O)[O-])c2)cc1	5	74*	15	20	-7	83*
O=C(Cn1c(NCCO)nc2ccccc21)N1CCN(Cc2ccccc2)CC1	13	0	2	0	-8	/
SMILES	OX1R antag-1	MPTP inh	CHO parental Ca	OX1R antag-2	GPR7 antag	Rh123 counter	others
Cn1cc(Cl)c(C(=O)NC(=S)Nc2sc3c(c2C#N)CCCCC3)n1	9	83*	-7	-11	-6	21*
CCc1nnc(NC(=O)CCC(=O)N2CCN(Cc3ccc(F)cc3)CC2)s1	0	-2	-13	-27	7	/
CCN1/C(=C2/SC(=S)N(C)C2=O)C=Cc2cc(C)ccc21	8	4	-7	-21	/	/
Brc1ccc(-c2nnc(Cc3ccccc3)o2)cc1	7	4	-2	-21	2	/
O=C(O)CCC(=O)N1CCN(S(=O)(=O)c2cccs2)CC1	0	0	-1	0	-21	/
Cc1ccccc1OCCCCc1c(C)n[nH]c1C	39	101*	6	-1	2	98*
O=C(N/N=C/c1ccc(Sc2ccccn2)o1)c1cccc([N+](=O)[O-])c1	22	0	-8	-19	10	/
O=C(NC(NC(=S)N1CCOCC1)C(Cl)(Cl)Cl)c1ccc(Cl)cc1 (configuration not stated)	10	67*	-1	-6	-10	83*
CC(=O)c1ccc(OCC(=O)c2cc(C)n(-c3ccc4c(c3)OCO4)c2C)cc1	32	80*	53*	19	-7	85*
COc1ccc(CCNC(=O)CCOc2ccc(C)cc2)cc1OC	17	-2	-5	-18	-8	/
CC(C)N1CCC2(CC1)N=C(c1ccc3c(c1)OCO3)CC(c1cc(Cl)ccc1O)N2 (configuration not stated)	87*	69*	38	68*	5	-6
O=C1c2ccccc2C(=O)N1c1ccccc1	/	1	/	/	/	/
O=C(N/N=C/c1cccnc1)c1cccc(Cl)c1	1	4	9	4	15	/
CC(C)CC(=O)Nc1ncc([N+](=O)[O-])s1	24	67*	-4	3	11	56*
Cc1ccc(CSC(Nc2ccc(F)cc2)=C(C#N)C#N)cc1	42	95*	14	24	11	93*
Cc1ccc(CNC(=S)NC2CCC(C(C)(C)C)CC2)cc1 (configuration not stated)	/	51*	/	/	-22	106*
COc1ccc(CNC(=O)c2cccc3c(-c4cccnc4)coc23)cc1OC	/	99*	/	/	/	100*
Cc1nnc(NC(=O)CSc2n[nH]c(-c3ccccc3C)n2)s1	9	96*	-3	-2	-16	-8	MPTP swell DR=>100;MPTP counter DR=>80
CSc1ccc(C(=O)C2CCCN(S(=O)(=O)N(C)C)C2)cc1 (configuration not stated)	36	-1	-25	-27	10	/
